Data on 13 molecules can be found in PubChem BioAssay.

A word on the inhibition: it is the change of the read-out against control, counted positive when it falls.

Assay [1] is described as follows: inhibitors of TNFa-induced NFkB p65 translocation, primary screen, imaging, HUVEC, MLSMR starter and 10KST1 sets (AID 438).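 Also: compound added about 3h40 before a 20 min TNFalpha stimulation.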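 As to inhibition: signal is the nuclear over cytoplasmic p65 intensity ratio per well.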 The settings on record: HUVEC TNFa-induced p65 nuclear translocation; cell count: measured here: nuclei count (cytotoxicity indicator), at 2.08 µM; inhibition: at 2 µM, stronger effect = higher value, 0% TNFa-plus-vehicle, 100% no-TNFa wells.
Assay [2] is described as follows: inhibitors of mutant huntingtin aggregation, primary screen, imaging, exon1htt(103Q)mCFP cells, high-content imaging (AID 483;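 active = visual image review flags a hit and inhibition of aggregation exceeds 20%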;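 also: compound exposure lasted 3 days before fixation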;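 as to nuclei count: percent of the per-plate median nuclei count of sample wells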). The settings on record: exon1htt(103Q)mCFP cell line, aggregate imaging, at 2 µM; inhibition of aggregation: stronger effect = higher value; nuclei count: measured here: cell count, toxicity.
The nature of assay [3]: inhibitors of E-selectin induction by TNFa, primary screen, imaging, HUVEC, immunofluorescence, MLSMR starter and 10KST1 sets (AID 487;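 active = visually confirmed hit in the image check and inhibition above 20%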;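 as to inhibition: signal is fraction of cell area covered by stained E-selectin grains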;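 as to nuclei count: 100% = median nuclei count of all wells on the same plate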). The settings on record: HUVEC TNFalpha-induced E-selectin immunofluorescence imaging, at 2 µM; inhibition: stronger effect = higher value; nuclei count: measured here: cell number, toxicity.
Assay [4] concerns the target Voltage-gated potassium channel subunit beta-2 (Rattus norvegicus) (UniProt P62483). Briefly: KvBeta enzyme negative modulators, primary screen, biochemical, NADPH fluorescence (AID 622;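 active = fluorescence slope higher than the sample average by over 3 SD, cut at about -0.22 in these data, passing the limit was not always enough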;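 also: slope of raw intensity against log time taken from 70 to 1610 s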). The settings on record: recombinant KvBeta, 4-cyanobenzaldehyde reduction, at 10 µM, stronger effect = higher value.
For assay [5] the target is unchanged. Description: KvBeta positive modulators, primary screen, biochemical, NADPH fluorescence (AID 623;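 active = NADPH fluorescence slope more negative than the mean of all samples by about 3 SD, 99.7% confidence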;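 also: fluorescence intensity change per second fitted from 20 to 320 s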). The settings on record: Recombinant KvBeta, NADPH fluorescence decrease slope, 10 min; at 10 µM; stronger effect = lower value.
Assay [6] concerns the target Alpha-2C adrenergic receptor (Homo sapiens) (UniProt P18825). Description: modulators of alpha2C/GIRK thallium flux, primary screen, cell-based, HEK293 alpha2C/GIRK1/2 (AID 624;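 active = fluorescence slope after compound addition differing from the mean of all screened samples at 99.7% confidence, in either direction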;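 also: slope of fluorescence ratio to pre-addition baseline per second over 15 to 24 s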). The settings on record: thallium flux BTC fluorescence, at 10 µM, actives lie on both sides.
Assay [7] is described as follows: inhibitors of larval lipid processing in zebrafish, primary screen, whole organism, PED6 fluorescence, gall bladder and intestine (AID 686;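 active = a full or partial loss of lipid-probe fluorescence in the fish gall bladder, intestine or both, judged by eye; inactive = no fluorescence loss, or compound toxic to the fish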;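 also: signal comes from phospholipase A2 cleavage of quenched PED6 carried via bile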). The settings on record: Zebrafish larvae PED6 lipid processing, fluorescence scoring; screened at 20 µM (by protocol). A digest of the protocol: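 Doses: 20 µM single dose. Test system: live zebrafish larvae aged 5-7 days, whole organism. Quantity: five larvae per well. Measured by: By-eye fluorescence microscopy. Reagent: ingested quenched lipid PED6 at 100 nM. Read-out: visual per-well fluorescence inhibition score. Times: overnight exposure of larvae to compound plus PED6.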

Assay [8] is described as follows: inhibitors of Sendai virus-induced IRF3 signaling, primary screen, TLR/RLR signaling modifier project, cell-based, Sendai virus stimulus, luciferase, 10K MLSCN set (AID 602276;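 active = inhibition at or above 50% at 10 µM; inactive = inhibition below 50%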;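 also: firefly luciferase from ISG56 promoter only with Renilla not read in this screen; 0% = Sendai virus plus DMSO and 100% = medium plus DMSO without virus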). The settings on record: HEK293 RL24 IRF3 luciferase reporter, at 10 µM, stronger effect = higher value.
The nature of assay [9]: inhibitors of poly I:C-induced TLR3 signaling, primary screen, cell-based, poly I:C stimulus, luciferase, 10K MLSCN set (AID 602277;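 active = inhibition of the reporter signal at or above 50%; inactive = inhibition below 50%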). The settings on record: HEK293-TLR3 RL24 IRF3 luciferase reporter, at 10 µM, stronger effect = higher value. In general terms: Reporter assays use an easily measured gene product as a stand-in for the process of interest.

Active and inactive are the calls of the source.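 The calls were made as follows, unless noted: active = inhibition above 20% together with a positive visual image hit; inconclusive = visual image hit but inhibition not above 20%; inactive = no visual image hit.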

Sequence of Voltage-gated potassium channel subunit beta-2 (Rattus norvegicus) (P62483 whole entry, looked up): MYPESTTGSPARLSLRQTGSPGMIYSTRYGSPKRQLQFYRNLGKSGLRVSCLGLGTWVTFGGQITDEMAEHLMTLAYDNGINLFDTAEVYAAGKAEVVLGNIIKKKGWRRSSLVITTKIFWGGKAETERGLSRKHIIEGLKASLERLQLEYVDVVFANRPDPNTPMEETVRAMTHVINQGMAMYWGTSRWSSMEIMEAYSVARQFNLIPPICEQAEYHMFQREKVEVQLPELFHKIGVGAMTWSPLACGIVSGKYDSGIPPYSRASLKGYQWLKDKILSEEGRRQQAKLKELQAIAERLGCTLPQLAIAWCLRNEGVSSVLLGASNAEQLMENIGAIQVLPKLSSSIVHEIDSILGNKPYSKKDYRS
Sequence of Alpha-2C adrenergic receptor (Homo sapiens) (P18825 whole entry, looked up): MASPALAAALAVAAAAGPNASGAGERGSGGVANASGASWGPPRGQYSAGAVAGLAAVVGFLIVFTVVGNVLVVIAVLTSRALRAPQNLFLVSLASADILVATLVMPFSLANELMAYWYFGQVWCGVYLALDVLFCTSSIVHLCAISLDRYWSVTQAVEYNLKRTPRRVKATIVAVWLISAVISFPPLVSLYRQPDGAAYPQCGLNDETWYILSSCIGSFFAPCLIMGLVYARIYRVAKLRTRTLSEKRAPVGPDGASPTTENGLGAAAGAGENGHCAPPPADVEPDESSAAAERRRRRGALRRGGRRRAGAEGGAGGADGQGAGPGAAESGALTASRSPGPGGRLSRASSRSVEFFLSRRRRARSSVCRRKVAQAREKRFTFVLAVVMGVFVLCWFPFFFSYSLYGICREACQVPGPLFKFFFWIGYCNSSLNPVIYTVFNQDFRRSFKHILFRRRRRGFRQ

With `CC1(C)C(c2cccs2)=[N+]([O-])C2(CCCCC/C2=N\O)N1O` (stereo unspecified), the cell count in assay [1] amounted to 423. For the same molecule, the inhibition in [1] was 0.5% (inactive); in assay [3] it was -97.1% (inactive); in assay [8] it was 15.7% (inactive); in assay [9] it was 15.3% (inactive). Further, in assay [2], the inhibition of aggregation was 5.7% (inactive). In addition, the values for the nuclei count in assay [2] and in assay [3] were 91.7% and 112%, respectively. Moreover, in assay [4], the fluorescence slope was -0.46 (inactive). Moreover, in assay [5], the NADPH fluorescence slope was -4.9e-05 (inactive). Besides, in assay [6], the slope is 0.00609 (inactive). For the same molecule, in [7], the result was inactive.
Consider `Cc1cccc(NC(=O)CC2CCC2)c1`, for which, in assay [1], the cell count came out at 362. The inhibition in [1] is -4.1% (inactive); in assay [3], 40.7% (inactive); in [8], 3.07% (inactive); in assay [9], -0.215% (inactive). For the same molecule, the inhibition of aggregation in [2] is 3% (inactive). Besides, the figures for the nuclei count in assay [2] and in assay [3] were 97.1% and 71.8%, respectively. In addition, the fluorescence slope in assay [4] was -0.435 (inactive). Further, the NADPH fluorescence slope in [5] was -2.3e-05 (inactive). Moreover, in assay [6], the slope is 0.00515 (inactive). In addition, the molecule was called inactive in assay [7].
`C=CCSc1nnc(-c2ccc(Cl)cc2Cl)o1`: in assay [1], the cell count is 400. Moreover, the inhibition is 0.2% (inactive) in [1], 14.7% (inactive) in assay [3], -1.24% (inactive) in assay [8] and -58.3% (inactive) in [9]. In addition, the inhibition of aggregation in [2] was 16.3% (inactive). Besides, the nuclei count is 84.8% in [2] and 88.4% in assay [3]. In addition, the fluorescence slope in assay [4] was -0.373 (inactive). In addition, the NADPH fluorescence slope in assay [5] is -5.2e-05 (inactive). Further, the slope in assay [6] was 0.00563 (inactive). For the same molecule, the outcome in assay [7] was inactive.
Regarding `COc1cc(C(=O)N(C)c2nnc(-c3cccnc3)s2)cc(OC)c1OC`, the cell count in assay [1] is 646. Moreover, the inhibition in assay [1] is -5.5% (inactive); in assay [3], 3.6% (inactive); in [8], -9.5% (inactive); in [9], -1.29% (inactive). Also, in assay [2], the inhibition of aggregation was 0.4% (inactive). Also, the nuclei count was found to be 99.2% in assay [2] and 103% in assay [3]. Moreover, the fluorescence slope in [4] was -0.5 (inactive). Further, in assay [5], the NADPH fluorescence slope was 1.3e-05 (inactive). Besides, the slope in assay [6] is 0.00473 (inactive). Further, the outcome in [7] was inactive.
In the case of `CCCCCCC(c1c(C)n(C)n(-c2ccccc2)c1=O)c1c(C)n(C)n(-c2ccccc2)c1=O`, the cell count in assay [1] was found to be 272. Also, the inhibition in [1] is -12.6% (inactive); in [3], -39.4% (inactive); in assay [8], 7.89% (inactive); in assay [9], 7.24% (inactive). The inhibition of aggregation in [2] was 21% (inactive). For the same molecule, the nuclei count turned out to be 59.4% in assay [2] and 102% in [3]. Besides, the fluorescence slope in assay [4] was -0.407 (inactive). Also, the NADPH fluorescence slope in assay [5] was -5e-05 (inactive). In addition, the slope in assay [6] is 0.00514 (inactive). Besides, in assay [7], the outcome was inactive.
As for `O=C(Nc1ccc(NC(=O)C2CC2)cn1)c1ccccc1Cl`, the cell count in assay [1] is 745. For the same molecule, the inhibition is 2.6% (inactive) in [1], -79% (inactive) in [3], -65.9% (inactive) in [8] and -212% (inactive) in assay [9]. Also, the inhibition of aggregation in [2] was -13% (inactive). Further, the nuclei count in assay [2] was 104%; in assay [3], 113%. Further, the fluorescence slope in assay [4] was -0.316 (inactive). Further, the NADPH fluorescence slope in [5] was -8e-07 (inactive). Also, the slope in assay [6] was 0.00552 (inactive). Further, the result in [7] was inactive.
Regarding `CCOC(=O)C1CCN(CC(=O)c2c(C)[nH]c3ccccc23)CC1`, the cell count in assay [1] came to 669. For the same molecule, the inhibition was 3.9% (inactive) in assay [1], 11.6% (inactive) in assay [3], -3.58% (inactive) in [8] and 15.2% (inactive) in assay [9]. Moreover, the inhibition of aggregation in [2] was -5.8% (inactive). Also, the nuclei count turned out to be 99.6% in [2] and 102% in assay [3]. For the same molecule, the fluorescence slope in [4] was -0.421 (inactive). Moreover, the NADPH fluorescence slope in [5] is -1.5e-05 (inactive). In assay [6], the slope was 0.00551 (inactive). In [7], the result was inactive.
On to `O=C(O)COc1cccc(NC(=O)C2CCCO2)c1` (stereo unspecified), for which the cell count in assay [1] amounted to 308. Also, the inhibition in assay [1] is -7% (inactive); in [3], -14.3% (inactive); in assay [8], -6.85% (inactive); in assay [9] it was -4.06% (inactive). Moreover, the inhibition of aggregation in [2] was 0.8% (inactive). The nuclei count was 97.2% in assay [2] and 90% in [3]. The fluorescence slope in assay [4] is -0.471 (inactive). In addition, the NADPH fluorescence slope in assay [5] was 1.1e-05 (inactive). In [6], the slope was 0.00558 (inactive). The result in assay [7] was inactive.
Consider `COc1ccc(N2C(=O)c3cccc4cccc(c34)C2=O)nn1`, for which, in assay [1], the cell count stood at 345. The inhibition in assay [1] was 1.5% (inactive); in [3] it was -81.4% (inactive); in [8] it was 9.08% (inactive); in assay [9], 20.4% (inactive). Besides, in [2], the inhibition of aggregation is 4.9% (inactive). The values for the nuclei count in assay [2] and in assay [3] were 105% and 114%, respectively. For the same molecule, the fluorescence slope in assay [4] was -0.421 (inactive). The NADPH fluorescence slope in assay [5] was -2.8e-05 (inactive). The slope in assay [6] was 0.00401 (inactive). Besides, the call in [7] was inactive.
For the molecule `CSc1nnc(-c2cnccn2)n1Cc1ccccc1`, the cell count in assay [1] is 386. The inhibition in [1] is 2.9% (inactive); in assay [3], 5.7% (inactive); in assay [8] it was -5.1% (inactive); in assay [9], 2.59% (inactive). Also, in assay [2], the inhibition of aggregation is -2.6% (inactive). The nuclei count in assay [2] stood at 101%; in [3], 121%. For the same molecule, the fluorescence slope in assay [4] was -0.481 (inactive). In addition, the NADPH fluorescence slope in assay [5] was -5.6e-07 (inactive). In addition, the slope in [6] is 0.00544 (inactive). Moreover, the molecule was classed as inactive in [7].
On to `Cc1cc(Br)c(S(=O)(=O)n2nnc3ccccc32)cc1C`, for which the cell count in assay [1] was found to be 608. Moreover, the inhibition in assay [1] is -4.5% (inactive); in assay [3], 29% (inactive); in assay [8] it was 13.1% (inactive); in assay [9], 12.1% (inactive). Moreover, the inhibition of aggregation in assay [2] was 3.7% (inactive). Also, the nuclei count in [2] is 81.9%; in assay [3], 107%. For the same molecule, in assay [4], the fluorescence slope was -0.326 (inactive). The NADPH fluorescence slope in assay [5] is 2.1e-05 (inactive). The slope in [6] is 0.00509 (inactive). Further, in assay [7], the result was inactive.
Regarding `COc1ccc(-c2nnc(SCc3nnc(-c4ccc(Cl)cc4)o3)n2-c2ccccc2)cc1`, in [1], the cell count turned out to be 565. The inhibition was -13.6% (inactive) in assay [1], 17.2% (inactive) in assay [3], -45% (inactive) in assay [8] and -62.8% (inactive) in assay [9]. Moreover, in assay [2], the inhibition of aggregation is 12.1% (inactive). The nuclei count was 106% in [2] and 138% in assay [3]. Also, the fluorescence slope in [4] was -0.398 (inactive). Also, the NADPH fluorescence slope in [5] is -6.2e-05 (inactive). Besides, the slope in assay [6] was 0.00535 (inactive). For the same molecule, the molecule was classed as inactive in assay [7].
With `COc1ccc(-c2noc(CSc3nc4ccccc4c(=O)n3-c3ccccc3)n2)cc1OC`, the cell count in assay [1] stood at 498. In addition, the inhibition in assay [1] was -1.8% (inactive); in assay [3], -114% (inactive); in [8], 23.5% (inactive); in [9], 26.1% (inactive). For the same molecule, the inhibition of aggregation in assay [2] was 12.7% (inactive). Further, the nuclei count in assay [2] worked out at 96.7%; in assay [3] it was 128%. For the same molecule, the fluorescence slope in [4] is -0.412 (inactive). Besides, the NADPH fluorescence slope in assay [5] is -4.5e-05 (inactive). Moreover, the slope in [6] is 0.0108 (active). In assay [7], the call was inactive.
